21 compounds from ChEMBL document CHEMBL1240491, “In vitro anticancer screening and radiosensitizing evaluation of some new quinolines and pyrimido[4,5-b]quinolines bearing a sulfonamide moiety” (Eur J Med Chem, 2010) can be followed below.

The test system of experiment [1] is MCF7. Kind of experiment: Anticancer activity against human MCF7 cells assessed as survival fraction at 10 uM after 48 hrs by SRB assay. Type of experiment: functional. The method, boiled down: (§1)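 Unirradiated MCF7 monolayers attached for 24 h after plating at 10⁴ cells/well, then exposed to a range of compound concentrations (dissolved in DMSO) with replicate wells per concentration. Incubated 48 h at 37 °C under 5% CO₂. Sulforhodamine B assay: fixation, 30 min 0.4% SRB/1% acetic acid, four acid washes, Tris-EDTA elution, colorimetric reading. Surviving fraction given as mean ± standard error.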

For experiment [2], the system named is MCF7. Nature of the experiment: Anticancer activity against human MCF7 cells assessed as survival fraction at 25 uM after 48 hrs by SRB assay. In kind it is functional. The method, boiled down:
as §1

The test system of experiment [3] is MCF7. Kind of experiment: Anticancer activity against human MCF7 cells assessed as survival fraction at 50 uM after 48 hrs by SRB assay. Type of experiment: functional. The method, boiled down:
as §1

Experiment [4] has as its system MCF7. Nature of the experiment: Anticancer activity against human MCF7 cells assessed as survival fraction at 100 uM after 48 hrs by SRB assay. In kind it is functional. The method, boiled down:
as §1

Experiment [5] deals with MCF7. Nature of the experiment: Anticancer activity against human MCF7 cells assessed as survival fraction after 48 hrs by SRB assay. In kind it is functional, cell-based. The settings on record: MCF7, 48 h. The method, boiled down: as §1
For experiment [6], the system named is MCF7. Nature of the experiment: Anticancer activity against 8 Gy irradiated human MCF7 cells assessed as survival fraction at 10 uM after 48 hrs by SRB assay. Type of experiment: functional. The method, boiled down: (§2)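 MCF7 cells seeded at 10⁴ cells/well for 24 h, then given test compound (DMSO solution; 10, 25, 50 or 100 in the concentration series) plus a single 8 Gy γ-irradiation. Incubated 48 h, 37 °C, 5% CO₂. SRB readout: fix, stain 30 min with 0.4% SRB in 1% acetic acid, wash, solubilize in Tris-EDTA, read on ELISA reader. Surviving fraction is the mean of three values ± SE.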

Experiment [7] relates to MCF7. Nature of the experiment: Anticancer activity against 8 Gy irradiated human MCF7 cells assessed as survival fraction at 25 uM after 48 hrs by SRB assay. In kind it is functional. The method, boiled down:
as §2

The test system of experiment [8] is MCF7. Nature of the experiment: Anticancer activity against 8 Gy irradiated human MCF7 cells assessed as survival fraction at 50 uM after 48 hrs by SRB assay. Type of experiment: functional. The method, boiled down:
as §2

In experiment [9] the test system is MCF7. Kind of experiment: Anticancer activity against 8 Gy irradiated human MCF7 cells assessed as survival fraction at 100 uM after 48 hrs by SRB assay. In kind it is functional. The method, boiled down:
as §2

Experiment [10] relates to MCF7. Kind of experiment: Anticancer activity against 8 Gy irradiated human MCF7 cells assessed as survival fraction after 48 hrs by SRB assay. Type of experiment: functional, cell-based. The settings on record: MCF7, light or radiation study. The method, boiled down:
as §2

With `CC1(C)CC(=O)C2=C(C1)N(c1ccc(S(N)(=O)=O)cc1)c1ncnc(NN)c1C2c1ccc(Cl)cc1` (stereo not drawn), the Activity came out at 0.94 with MCF7 [1], 0.788 in the experiment on MCF7 [2], 0.672 in the experiment with MCF7 [3] and 0.358 in the experiment with MCF7 [4]. Further, the IC50 with MCF7 [5] is 76 µM.
On to `CC1(C)CC(=O)C2=C(C1)N(c1ccc(S(N)(=O)=O)cc1)C(N)=C(C#N)C2c1ccc(Cl)cc1` (stereo not drawn), for which the Activity in the experiment with MCF7 [1] came to 0.915; with MCF7 [2] it was 0.612; with MCF7 [3], 0.429; with MCF7 [4], 0.484. Also, the IC50 in the experiment with MCF7 [5] amounted to 72.9 µM.
With `CC1(C)CC(=O)C2=C(C1)N(c1ccc(S(N)(=O)=O)cc1)c1nc[nH]c(=O)c1C2c1ccc(Cl)cc1` (stereo not drawn), the Activity was 0.891 with MCF7 [1], 0.676 in the experiment with MCF7 [2], 0.499 in the experiment with MCF7 [3] and 0.468 with MCF7 [4]. For the same compound, the IC50 in the experiment with MCF7 [5] was determined as 76.8 µM.
As to `CC(=O)NC1=C(C#N)C(c2ccc(Cl)cc2)C2=C(CC(C)(C)CC2=O)N1c1ccc(S(N)(=O)=O)cc1` (stereo not drawn), the Activity with MCF7 [1] came out at 0.948; with MCF7 [2] it was 0.779; in the experiment with MCF7 [3] it was 0.446; in the experiment on MCF7 [4], 0.324; with MCF7 [6], 0.427; in the experiment with MCF7 [7] it was 0.503. Further, the Activity in the experiment with MCF7 [8] stood at 0.31; in the experiment with MCF7 [9], 0.137. Also, the IC50 with MCF7 [5] was determined as 64.5 µM; in the experiment on MCF7 [10], 33.1 µM.
As for `CC(=O)N(C(C)=O)C1=C(C#N)C(c2ccc(Cl)cc2)C2=C(CC(C)(C)CC2=O)N1c1ccc(S(N)(=O)=O)cc1` (stereo not drawn), the Activity in the experiment with MCF7 [1] turned out to be 0.895; in the experiment with MCF7 [2], 0.773; in the experiment with MCF7 [3] it was 0.504; in the experiment on MCF7 [4], 0.414. In the experiment with MCF7 [5], the IC50 stood at 72.1 µM.
The corresponding values for `Cc1nc2c(c(=O)[nH]1)C(c1ccc(Cl)cc1)C1=C(CC(C)(C)CC1=O)N2c1ccc(S(N)(=O)=O)cc1` (stereo not drawn) are 0.976, 0.721, 0.45, 0.557 and 85.9 µM.
The corresponding values for `CC1(C)CC(=O)C2=C(C1)N(c1ccc(S(N)(=O)=O)cc1)c1ncnc(N)c1C2c1ccc(Cl)cc1` (stereo not drawn) are 0.886, 0.612, 0.495, 0.602 and 96.6 µM.
For `CCO/C=N/C1=C(C#N)C(c2ccc(Cl)cc2)C2=C(CC(C)(C)CC2=O)N1c1ccc(S(N)(=O)=O)cc1` (stereo not drawn), in that order: 0.803, 0.551, 0.498, 0.607 and 97.2 µM.
As to `CC1(C)CC(=O)C2=C(C1)N(c1ccc(S(N)(=O)=O)cc1)C(NC(=O)CCl)=C(C#N)C2c1ccc(Cl)cc1` (stereo not drawn), the Activity is given as 0.986 in the experiment with MCF7 [1], 0.736 in the experiment on MCF7 [2], 0.523 in the experiment on MCF7 [3] and 0.502 in the experiment with MCF7 [4]. In addition, the IC50 with MCF7 [5] was 84.3 µM.
For `CC1(C)CC(=O)C2=C(C1)N(c1ccc(S(N)(=O)=O)cc1)c1nc(CCl)[nH]c(=O)c1C2c1ccc(Cl)cc1` (stereo not drawn), in that order: 0.914, 0.775, 0.731, 0.625 and above 100 µM.
For `CC1(C)CC(=O)C2=C(C1)N(c1ccc(S(N)(=O)=O)cc1)c1nc(CC#N)[nH]c(=O)c1C2c1ccc(Cl)cc1` (stereo not drawn), in that order: 0.971, 0.901, 0.774, 0.525 and above 100 µM.
Regarding `CCNC(=S)NC1=C(C#N)C(c2ccc(Cl)cc2)C2=C(CC(C)(C)CC2=O)N1c1ccc(S(N)(=O)=O)cc1` (stereo not drawn), the Activity in the experiment with MCF7 [1] is on record as 0.916; in the experiment on MCF7 [2] it was 0.837; with MCF7 [3], 0.594; with MCF7 [4], 0.561. Besides, the IC50 with MCF7 [5] was determined as 99.6 µM.
The corresponding values for `CC1(C)CC(=O)C2=C(C1)N(c1ccc(S(N)(=O)=O)cc1)C(N1C(=O)CCC1=O)=C(C#N)C2c1ccc(Cl)cc1` (stereo not drawn) are 0.93, 0.813, 0.584, 0.549 and 95.2 µM.
Take `CC1(C)CC(=O)C2=C(C1)N(c1ccc(S(N)(=O)=O)cc1)C(N)=C(C(N)=O)C2c1ccc(Cl)cc1` (stereo not drawn): the Activity with MCF7 [1] is 0.922; in the experiment on MCF7 [2], 0.662; with MCF7 [3], 0.445; in the experiment on MCF7 [4], 0.452; in the experiment with MCF7 [6], 0.653; with MCF7 [7] it was 0.517. The figures for the Activity with MCF7 [8] and in the experiment on MCF7 [9] were 0.281 and 0.282, respectively. Further, the 50% inhibitory concentration (IC50) was 71.9 µM with MCF7 [5] and 44.4 µM in the experiment with MCF7 [10].
With `CC1(C)CC(=O)C2=C(C1)N(c1ccc(S(N)(=O)=O)cc1)C(N)=C(C1=NCCN1)C2c1ccc(Cl)cc1` (stereo not drawn), the Activity came to 0.939 in the experiment with MCF7 [1], 0.763 with MCF7 [2], 0.568 in the experiment with MCF7 [3] and 0.621 with MCF7 [4]. Further, in the experiment on MCF7 [5], the IC50 is above 100 µM.
The corresponding values for `CC(=O)CC(=O)NC1=C(C#N)C(c2ccc(Cl)cc2)C2=C(CC(C)(C)CC2=O)N1c1ccc(S(N)(=O)=O)cc1` (stereo not drawn) are 0.897, 0.82, 0.648, 0.549 and above 100 µM.
For `CC1(C)CC(=O)C2=C(C1)N(c1ccc(S(N)(=O)=O)cc1)c1nc[nH]c(=S)c1C2c1ccc(Cl)cc1` (stereo not drawn), in that order: 0.927, 0.91, 0.884, 0.814 and above 100 µM.
For `CC1(C)CC(=O)C2=C(C1)N(c1ccc(S(N)(=O)=O)cc1)c1ncnc(Cl)c1C2c1ccc(Cl)cc1` (stereo not drawn), in that order: 0.843, 0.696, 0.476, 0.546 and 86.5 µM.
Take `CCOC(=O)Cn1cnc2c(c1=O)C(c1ccc(Cl)cc1)C1=C(CC(C)(C)CC1=O)N2c1ccc(S(N)(=O)=O)cc1` (stereo not drawn): the Activity is listed as 0.954 in the experiment with MCF7 [1], 0.88 in the experiment on MCF7 [2], 0.653 in the experiment on MCF7 [3] and 0.563 in the experiment with MCF7 [4]. For the same compound, in the experiment with MCF7 [5], the concentration for half-maximal inhibition (IC50) is above 100 µM.
The corresponding values for `CC1(C)CC(=O)C2=C(C1)N(c1ccc(S(N)(=O)=O)cc1)c1ncnc(N=C=S)c1C2c1ccc(Cl)cc1` (stereo not drawn) are 0.972, 0.721, 0.419, 0.515 and 79.6 µM.
Turning to `COc1cccc2c1C(=O)c1c(O)c3c(c(O)c1C2=O)C[C@@](O)(C(=O)CO)C[C@@H]3O[C@H]1C[C@H](N)[C@H](O)[C@H](C)O1` [DOXORUBICIN], the Activity in the experiment with MCF7 [1] was found to be 0.721; in the experiment on MCF7 [3], 0.461; in the experiment with MCF7 [4] it was 0.494.
